Experimental data collected from several papers.
Protocols differ between the studies behind these lines. In brackets after ≈: the same amount, converted by molar mass.

Structure (SMILES)	organism	test	test system	conditions	quantity	value
CN1CCN(c2ncc(-c3ccc4nncc(Nc5ncccn5)c4c3)cn2)CC1	Trypanosoma cruzi	parasite growth	C2C12	intracellular, amastigote	EC50	> 10000 nM
CC[C@@H]1/C=C(\C)C[C@H](C)C[C@H](OC)[C@H]2O[C@@](O)(C(=O)C(=O)N3CCCC[C@H]3C(=O)O[C@H](/C(C)=C/[C@@H]3CC[C@H](Cl)[C@H](OC)C3)[C@H](C)[C@@H](O)CC1=O)[C@H](C)C[C@@H]2OC	Trypanosoma cruzi	parasite growth	Vero, TULAHUEN	72 h, intracellular, amastigote	IC50	2130 nM
COc1ccc(Nc2cnnc3cc(-c4ccc(N5CCN(C)CC5)cc4)ccc23)nc1	Trypanosoma cruzi	parasite growth	C2C12	intracellular, amastigote	EC50	2100 nM
COC(=O)N[C@H](C(=O)N1CC2(CC2)C[C@H]1c1nc(-c2ccc3c(c2)C(F)(F)c2cc(-c4ccc5[nH]c([C@@H]6[C@H]7CC[C@H](C7)N6C(=O)[C@@H](NC(=O)OC)C(C)C)nc5c4)ccc2-3)c[nH]1)C(C)C	Trypanosoma cruzi	parasite growth	Vero, TULAHUEN	72 h, intracellular, amastigote	IC50	60 nM
CC1CCC(C(C)C)C(OC2=C(Cl)C(=O)c3ccccc3C2=O)C1 (stereo not shown)	Alternaria alternata	microbial growth, broth dilution	–	–	MIC	12 µg/mL (≈ 34.6 µM)
CN[C@H](CC(C)C)C(=O)N[C@H]1C(=O)N[C@@H](CC(N)=O)C(=O)N[C@H]2C(=O)N[C@H]3C(=O)N[C@H](C(=O)N[C@H](C(=O)O)c4cc(O)cc(O)c4-c4cc3ccc4O)[C@H](O)c3ccc(c(Cl)c3)Oc3cc2cc(c3O[C@@H]2O[C@H](CO)[C@@H](O)[C@H](O)[C@H]2O[C@H]2C[C@](C)(N)[C@H](O)[C@H](C)O2)Oc2ccc(cc2Cl)[C@H]1O	Staphylococcus haemolyticus	microbial growth	–	clinical isolate	MIC	0.78 µg/mL (≈ 0.538 µM)
CN1CCN(c2ncc(-c3ccc4nncc(Nc5cnccn5)c4c3)cn2)CC1	Trypanosoma cruzi	parasite growth	C2C12	intracellular, amastigote	EC50	> 10000 nM
CC1(C)S[C@@H]2[C@H](NC(=O)[C@H](N)c3ccccc3)C(=O)N2[C@H]1C(=O)O	Staphylococcus haemolyticus	microbial growth	–	clinical isolate	MIC	> 200 µg/mL
OC(Cn1cncn1)(Cn1cncn1)c1ccc(F)cc1F	Alternaria alternata	microbial growth, broth dilution	–	–	MIC	10 µg/mL (≈ 32.7 µM)
O=C(Cn1ccnc1[N+](=O)[O-])NCc1ccccc1	Trypanosoma cruzi	parasite growth	LLC-MK2	48 h, intracellular, amastigote	IC50	0.71 µg/mL
